Screening results from PubChem.
bCat KO growth – beta-catenin-lacking colon tumor cell growth suppression; 140,000 compounds, 1.5% hits; HCT116 beta-catenin knockout viability, CellTiter-Glo, 60 h; active compounds read low; viability, % at 10 µM;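 active = viability at or under a set limit, the compound median less 4 SD, cut at about 6% in these data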
Phagocyt inh – inhibitors of macrophage phagocytosis. J774A.1 macrophage IgG-bead phagocytosis, imaging. inhibition, % at 5 µM. 110,000 compounds, 0.07% hits;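 active = inhibition above the mean of the plate negative controls plus 5 SD, cut at about 13% in these data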;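 note: phagocytic index as fraction of beads internalized from green versus red external bead signal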
HCT116 PTEN-null – suppresses growth of cells with PTEN deletion. HCT116 PTEN-null viability, CellTiter-Glo, 60 h; active compounds read low. viability, % at 10 µM. 140,000 compounds, 1.2% hits;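 active = viability at or below a set limit, 4 SD under the median of all tested compounds, cut at about 3.7% in these data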;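 note: PTEN knockout HCT116 line with beta catenin targeted HCT116 as companion control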
HUVEC inhibit – blocks proliferation of human endothelial cells | 86,000 compounds, 1.1% hits | HUVEC proliferation, CellTiter-Glo luminescence, 72 h; active compounds read low | viability, % at 10 µM (by protocol);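 active = viability at or below 30%; inactive = viability above 30%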
H69AR inhibit – growth inhibitors of human H69AR lung tumor cells; H69AR lung tumor viability, ATP luminescence, 72 h; active compounds read low; viability, % at 10 µM; 85,000 compounds, 6% hits; AID 598;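 active = viability at or below 40%; inactive = viability above 40%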;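 note: multidrug resistant small cell line overexpressing MRP-1 efflux transporter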
Lung fibro prol – blocks proliferation of human lung fibroblasts; LL 47 human lung fibroblast viability, ATP luminescence; active compounds read low; viability, % at 10 µM; 85,000 compounds, 1.1% hits; AID 719;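 active = viability at or below 50% in the single dose screen; inactive = viability above 50%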;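 note: compound exposure lasted 72 h before the ATP readout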
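Material: Human LL 47 lung fibroblast cells | Input: 1,150 cells/well | Buffer or medium: IMEM plus 15% FBS | Compound dosing: 0.1% DMSO in all compound wells | Times: Overnight cell rest, 72 h compound treatment at 37 °C | Signal: CellTiter-Glo luminescence measuring cellular ATP | Measure: % viability versus median cells-only luminescence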
Each line names hits and unclear results; the compound was inactive in the other large screens. Many of the other results were omitted from the sample, so hits are more common in it than they were.

COc1nc(Cl)cn(-c2ccc(C)cc2)c1=O	none (no result: HUVEC inhibit, H69AR inhibit, Lung fibro prol)
CC(=O)C1=C(O)C(=O)N(Cc2ccco2)C1c1ccc(F)cc1 (centres undefined)	none
CCCC(=O)N1c2ccccc2C(=C2SC(C(=O)OC)=C(C(=O)OC)S2)C(=S)C1(C)C	H69AR inhibit 23.8 (no result: Phagocyt inh)
CCn1c(/C=C/N(C)c2ccccc2)[n+](CC)c2ccc(Cl)cc21	bCat KO growth 3.8 (no result: HUVEC inhibit, H69AR inhibit, Lung fibro prol)
CCCSc1nc(N2CCCC2)c2c(c1C#N)CC(C)(C)OC2	none
COc1cccc(NS(=O)(=O)c2c(C)cc(C)cc2C)c1	none
COc1ccccc1NC(=O)C1=C(C)Nc2nnnn2C1c1cc(Br)ccc1OC (centres undefined)	H69AR inhibit 17 (no result: Phagocyt inh)
CCCc1[nH]n(-c2nc3ccccc3s2)c(=O)c1C=NCCN1CCOCC1	none (no result: Phagocyt inh)
CC(C)CCn1c(Sc2nc3ccccc3o2)nc2c1c(=O)[nH]c(=O)n2C	bCat KO growth 5.4, HCT116 PTEN-null 3.4 (no result: HUVEC inhibit, H69AR inhibit, Lung fibro prol)
CCCCOc1ccc(C(=O)Nc2ccc(N3CCN(C)CC3)cc2)cc1	bCat KO growth 1.5, HCT116 PTEN-null 1.8, H69AR inhibit 23, Lung fibro prol 28
O=C(CCn1c(=O)oc2ccccc21)N1CCCCCC1	none (no result: Phagocyt inh)
Cc1ccc(Sc2ccc(/C=N/O)cc2[N+](=O)[O-])cc1	H69AR inhibit 1.1
COc1ccc(NC(=O)COC(=O)CCCOc2ccc(Cl)cc2Cl)cc1Cl	none (no result: HUVEC inhibit, H69AR inhibit, Lung fibro prol)
CCCSc1nnc(Sc2nnnn2-c2ccccc2)s1	HUVEC inhibit 7.6, H69AR inhibit 5.4
O=c1[nH]c(=O)n(Cc2ccccc2)c2nc(-c3ccco3)cc(C(F)(F)F)c12	H69AR inhibit 31
CCOc1ccccc1CN(CCc1ccc2c(c1)OCO2)Cc1ccccn1	none
COc1ccc(C(=O)NC(=O)COC(=O)C2COc3ccccc3O2)cc1 (centres undefined)	none
COc1cc2c(cc1NC(=O)CSc1nnc(Cc3cccs3)n1C)oc1ccccc12	H69AR inhibit 3.9
O=C(Nc1ccccc1C(=O)NC(Cc1ccccc1)C(=O)NC1CCCCCC1)c1ccccc1 (centres undefined)	none (no result: Phagocyt inh, HUVEC inhibit, H69AR inhibit, Lung fibro prol)
COc1ccccc1CN(Cc1cc2cc(C)ccc2[nH]c1=O)Cc1nnnn1Cc1ccco1	H69AR inhibit 37.7
CC(=Nc1cccc(C)c1)c1sc2ccccc2c1O	none
Cc1ccc(C)c(N2CCN(c3nnnn3-c3ccccc3)CC2)c1	H69AR inhibit 19.9
COc1ccc(C2C(=O)N(CCc3ccccc3)CC(=O)N2C2CCCC2)cc1 (centres undefined)	H69AR inhibit 35 (no result: Phagocyt inh)
CC1(C)CC(=O)C2=C(C1)N(c1cccc(Cl)c1)C(=O)NC2(C(F)(F)F)C(F)(F)F	none (no result: HUVEC inhibit, H69AR inhibit, Lung fibro prol)
Cc1cc(C)c(C)c(S(=O)(=O)N2CCN(C(=O)c3cc(=O)[nH]c4ccccc34)CC2)c1C	H69AR inhibit 12
Cc1ccc(S(=O)(=O)Oc2ccc3c(c2)O/C(=C\c2cccnc2)C3=O)cc1	H69AR inhibit 25
c1cncc(-c2nnc(-c3cccnc3)nn2)c1	bCat KO growth 1.7, HCT116 PTEN-null 1.6, HUVEC inhibit 3.9, H69AR inhibit 3.7
C=CCn1c(SCC(=O)Nc2ccc(NC(=O)c3ccco3)c(OC)c2)nnc1-c1ccncc1	none
CCCNC(=S)N(Cc1ccccc1)Cc1nc2ccccc2c(=O)[nH]1	none (no result: HUVEC inhibit, H69AR inhibit, Lung fibro prol)
COCCCn1c(SCC(=O)Nc2ccc(NC(=O)c3ccco3)c(OC)c2)nc2ccccc2c1=O	H69AR inhibit 32 (no result: Phagocyt inh)
CCOc1ccc(N2C(=O)c3ccc(C(=O)OCc4c(C)noc4C)cc3C2=O)cc1	H69AR inhibit 35.8
Clc1ccc(-c2nc(NCCN3CCOCC3)c3ccccc3n2)cc1	HUVEC inhibit 9.6
CCOC(=O)C1=C(O)/C(=C\c2ccc(CNC(=O)C(=O)Nc3ccccc3)o2)N=C1C	H69AR inhibit 36
Clc1ccc2nnnc(-c3ccccc3)c2c1	bCat KO growth 3.7, HCT116 PTEN-null 3.1 (no result: HUVEC inhibit, H69AR inhibit, Lung fibro prol)
CCOc1cc(CNCCc2ccc(S(N)(=O)=O)cc2)ccc1OCc1ccc(Cl)cc1	bCat KO growth 1.4, HCT116 PTEN-null 1.7 (no result: Phagocyt inh, HUVEC inhibit, H69AR inhibit, Lung fibro prol)
Cc1cc(C)cc(OCC(=O)N2N=C(c3cccnc3)CC2(O)C(F)(F)F)c1 (centres undefined)	none (no result: HUVEC inhibit, H69AR inhibit, Lung fibro prol)
O=C1c2[nH]nc(-c3ccccc3O)c2C(c2cccc(Cl)c2)N1CC1CCCO1 (centres undefined)	H69AR inhibit 21
Cc1ccc(S(=O)(=O)N(C)C)cc1NC(=O)CCNC(=O)c1ccccc1Cl	none (no result: HUVEC inhibit, H69AR inhibit, Lung fibro prol)
O=C1/C(=C/c2cccnc2)Oc2cc(OS(=O)(=O)c3ccc(F)cc3)ccc21	H69AR inhibit 35
O=C(NCC1CC1)[C@@H]1C[C@H]1[C@@H](NP(=O)(c1ccccc1)c1ccccc1)c1ccccc1	bCat KO growth 0.2, HCT116 PTEN-null 0.1 (no result: Phagocyt inh, HUVEC inhibit, H69AR inhibit, Lung fibro prol)
CCOc1ccc(NC(=O)CCN2CCN(c3ccccc3F)CC2)cc1	H69AR inhibit 24
C/C(=N/NC(=O)CNC(=O)c1ccccn1)c1ccccc1	none (no result: Phagocyt inh, HUVEC inhibit, H69AR inhibit, Lung fibro prol)
CCc1nnc(NC(=O)C(=O)NCCOC(=O)c2ccccc2)s1	none (no result: HUVEC inhibit, H69AR inhibit, Lung fibro prol)
CCCn1cnc2c(c1=O)c1nc3ccccc3nc1n2CCC1=CCCCC1	none
CC(C)CC(c1nnnn1C(C)C)N1CCN(c2ccccc2)CC1 (centres undefined)	none (no result: Phagocyt inh)
CCCCOc1ccc(-c2cc(C(=O)NNC(=S)NCC)c3ccccc3n2)cc1	bCat KO growth 1.6, HCT116 PTEN-null 1.8 (no result: Phagocyt inh, HUVEC inhibit, H69AR inhibit, Lung fibro prol)
Cc1ccc(-n2c(Cl)c(Cl)nc(Cl)c2=O)cc1	bCat KO growth 4.9, HCT116 PTEN-null 2.5 (no result: HUVEC inhibit, H69AR inhibit, Lung fibro prol)
CC(C)(C)C(=O)Cn1c(=N)n(Cc2ccccc2)c2ccccc21	H69AR inhibit 38 (no result: Phagocyt inh)
Cc1ccsc1/C=N/n1c(COc2ccccc2)n[nH]c1=S	none (no result: HUVEC inhibit, H69AR inhibit, Lung fibro prol)
N#C/C(=C/c1ccc(N2CCCCCC2)o1)c1ccc(Cl)cc1	Lung fibro prol 48.4
Cc1cccc(OCCN2CSC(=S)N(C)C2)c1	HUVEC inhibit 21, H69AR inhibit 1.5
CC1CC=C2C(C#N)=C(N)C(C#N)(C#N)C(c3cccs3)C2C1 (centres undefined)	H69AR inhibit 32
COc1ccc(CCn2c(=S)[nH]c3cc(C(=O)NCc4ccco4)ccc3c2=O)cc1OC	HUVEC inhibit 7.3, H69AR inhibit 4.4
Nc1ccc(C(=O)OCC(=O)Nc2ccc([N+](=O)[O-])cc2C(F)(F)F)cc1	none (no result: HUVEC inhibit, H69AR inhibit, Lung fibro prol)
Cc1sc2c(c1C)CN(Cc1ccco1)CN2C(=O)c1ccccc1	none (no result: bCat KO growth, Phagocyt inh, HCT116 PTEN-null)
C=CCNC(=S)N/N=C(\C)c1ccccn1	HUVEC inhibit 18.9, H69AR inhibit 20.5, Lung fibro prol 9.2
CC(C)(C)NS(=O)(=O)c1ccc(CCC(=O)NCc2cccnc2)cc1	none
